Test results published in ChEMBL document CHEMBL1135421, “2-(Anilinomethyl)imidazolines as alpha1 adrenergic receptor agonists: the discovery of alpha1a subtype selective 2'-alkylsulfonyl-substituted analogues” (J Med Chem, 2002).

Key:
[1] = target: T1, Alpha-2C adrenergic receptor (Homo sapiens, UniProt P18825); assay: Agonist potency at Alpha-2C adrenergic receptor expressed in CHO cells; type: functional, cell-based
T1 sequence (P18825 whole entry): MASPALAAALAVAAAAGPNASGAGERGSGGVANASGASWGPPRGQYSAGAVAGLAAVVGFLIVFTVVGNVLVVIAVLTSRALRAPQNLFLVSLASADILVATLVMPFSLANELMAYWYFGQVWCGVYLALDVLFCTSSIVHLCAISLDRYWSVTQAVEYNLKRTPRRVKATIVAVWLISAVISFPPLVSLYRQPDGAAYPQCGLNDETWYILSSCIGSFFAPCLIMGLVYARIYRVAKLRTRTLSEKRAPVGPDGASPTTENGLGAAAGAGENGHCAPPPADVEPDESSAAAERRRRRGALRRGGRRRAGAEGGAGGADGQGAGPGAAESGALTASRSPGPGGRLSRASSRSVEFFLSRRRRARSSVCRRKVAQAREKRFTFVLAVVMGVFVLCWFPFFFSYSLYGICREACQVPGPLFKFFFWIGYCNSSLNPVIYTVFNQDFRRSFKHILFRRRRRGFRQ

[2] = target: T2, Alpha-2A adrenergic receptor (Homo sapiens, UniProt P08913); assay: Agonist potency at Alpha-2A adrenergic receptor expressed in CHO cells; type: functional, cell-based
T2 sequence (P08913 whole entry): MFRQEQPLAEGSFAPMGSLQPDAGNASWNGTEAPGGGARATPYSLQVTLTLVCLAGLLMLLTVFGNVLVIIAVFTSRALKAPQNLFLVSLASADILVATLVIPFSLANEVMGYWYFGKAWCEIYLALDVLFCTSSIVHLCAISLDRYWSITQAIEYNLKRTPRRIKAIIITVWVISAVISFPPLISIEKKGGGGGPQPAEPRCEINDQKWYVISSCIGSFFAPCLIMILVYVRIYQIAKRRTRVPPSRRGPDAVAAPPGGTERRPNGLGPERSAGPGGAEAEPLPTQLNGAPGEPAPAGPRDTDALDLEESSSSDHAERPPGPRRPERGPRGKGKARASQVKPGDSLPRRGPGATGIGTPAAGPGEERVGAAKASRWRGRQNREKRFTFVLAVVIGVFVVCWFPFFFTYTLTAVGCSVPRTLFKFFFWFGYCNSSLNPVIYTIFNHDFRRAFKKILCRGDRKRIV

[3] = target: T3, Alpha-1A adrenergic receptor (Homo sapiens) (UniProt P35348); assay: Efficacy as % of the maximal effect observed for nonselective agonist phenylephrine in rat-1 fibroblasts expressing human Alpha-1 adrenergic receptor; type: functional
T3 sequence (whole entry): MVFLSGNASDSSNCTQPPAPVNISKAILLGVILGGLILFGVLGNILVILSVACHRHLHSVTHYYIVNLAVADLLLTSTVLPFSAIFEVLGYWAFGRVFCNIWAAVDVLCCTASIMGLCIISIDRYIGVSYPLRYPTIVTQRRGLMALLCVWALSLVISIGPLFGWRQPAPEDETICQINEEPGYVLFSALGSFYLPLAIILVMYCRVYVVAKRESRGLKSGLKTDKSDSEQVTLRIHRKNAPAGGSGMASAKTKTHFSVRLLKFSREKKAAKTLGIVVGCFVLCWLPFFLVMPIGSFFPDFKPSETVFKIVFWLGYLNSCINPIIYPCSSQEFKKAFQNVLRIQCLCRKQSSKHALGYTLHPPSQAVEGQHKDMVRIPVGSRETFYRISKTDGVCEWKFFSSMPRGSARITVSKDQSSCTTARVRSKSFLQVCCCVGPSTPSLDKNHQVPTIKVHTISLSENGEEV
Method in brief: (§1)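 Rat-1 fibroblasts expressing human α1a/α1b/α1d, grown in DMEM with 10% heat-inactivated FBS and 0.6 mg/mL G418, plated 6000 cells/well and cultured 48 h at 37 °C. Loaded 2 h at 37 °C with Calcium Green (4 μM), 0.2% pluronic acid and 2.5 mM probenecid in HEPES buffer pH 7.4. FLIPR read at room temperature: 10 s baseline, then 50 s after compound. 11-point curves as % of 40 μM phenylephrine response, top concentration typically 5 μM.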

[4] = target: T4, Alpha-1B adrenergic receptor (Homo sapiens) (UniProt P35368); assay: Efficacy as % of the maximal effect observed for nonselective agonist phenylephrine in rat-1 fibroblasts expressing human Alpha-1B adrenergic receptor; type: functional; method in brief: as §1
T4 sequence (whole entry): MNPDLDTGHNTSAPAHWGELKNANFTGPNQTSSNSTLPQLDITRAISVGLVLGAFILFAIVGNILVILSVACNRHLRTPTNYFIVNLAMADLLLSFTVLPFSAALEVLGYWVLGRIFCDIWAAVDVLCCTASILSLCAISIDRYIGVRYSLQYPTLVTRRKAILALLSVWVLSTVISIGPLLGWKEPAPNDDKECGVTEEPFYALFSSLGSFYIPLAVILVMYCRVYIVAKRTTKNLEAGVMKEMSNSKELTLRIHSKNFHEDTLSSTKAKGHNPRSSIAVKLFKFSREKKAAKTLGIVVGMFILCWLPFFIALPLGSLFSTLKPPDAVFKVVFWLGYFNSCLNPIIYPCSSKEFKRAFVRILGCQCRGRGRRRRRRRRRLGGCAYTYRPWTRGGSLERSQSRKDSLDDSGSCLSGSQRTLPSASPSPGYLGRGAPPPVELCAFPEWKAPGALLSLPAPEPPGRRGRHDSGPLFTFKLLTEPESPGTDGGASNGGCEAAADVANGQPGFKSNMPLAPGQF

[5] = target: T5, Alpha-1D adrenergic receptor (Homo sapiens) (UniProt P25100); assay: Efficacy as percent maximal effect observed for nonselective agonist phenylephrine in rat-1 fibroblasts expressing human Alpha-1D adrenergic receptor; type: functional; method in brief: as §1
T5 sequence (whole entry): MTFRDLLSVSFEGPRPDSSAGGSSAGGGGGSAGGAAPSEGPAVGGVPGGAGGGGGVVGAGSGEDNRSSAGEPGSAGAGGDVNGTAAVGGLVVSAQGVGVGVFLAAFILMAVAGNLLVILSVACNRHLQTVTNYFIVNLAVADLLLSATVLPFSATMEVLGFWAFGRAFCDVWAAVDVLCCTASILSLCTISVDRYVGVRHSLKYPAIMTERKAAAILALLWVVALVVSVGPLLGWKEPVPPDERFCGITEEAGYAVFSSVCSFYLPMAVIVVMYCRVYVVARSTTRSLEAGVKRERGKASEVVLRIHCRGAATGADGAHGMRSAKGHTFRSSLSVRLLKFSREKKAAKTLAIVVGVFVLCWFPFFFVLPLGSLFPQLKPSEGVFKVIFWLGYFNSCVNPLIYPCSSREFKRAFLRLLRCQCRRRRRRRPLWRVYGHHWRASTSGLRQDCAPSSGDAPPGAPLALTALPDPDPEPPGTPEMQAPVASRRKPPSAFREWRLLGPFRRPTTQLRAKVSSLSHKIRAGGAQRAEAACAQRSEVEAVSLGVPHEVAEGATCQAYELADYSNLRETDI

| SMILES | EC50 [1] [nM] | EC50 [2] [nM] | Max [3] [%] | Max [4] [%] | Max [5] [%] |
| --- | --- | --- | --- | --- | --- |
| CC(C)S(=O)(=O)c1ccccc1NCC1=NCCN1 | > 10000 | > 10000 | 70 |  |  |
| Cc1ccc(S(C)(=O)=O)c(NCC2=NCCN2)c1 |  |  | 98 | 91 |  |
| CSc1ccc(Cl)cc1NCC1=NCCN1 |  |  | 82 | 103 | 106 |
| CSc1ccc(C)cc1NCC1=NCCN1 |  |  | 101 | 96 | 107 |
| CS(=O)(=O)c1ccc(F)cc1NCC1=NCCN1 |  |  | 96 |  |  |
| CSc1ccc(F)cc1NCC1=NCCN1 |  |  | 90 | 92 | 107 |
| CCCS(=O)(=O)c1ccccc1NCC1=NCCN1 |  |  | 115 |  |  |
| CSc1cc(F)ccc1NCC1=NCCN1 |  |  | 93 | 78 | 75 |
| CCS(=O)(=O)c1ccccc1NCC1=NCCN1 | 5010 | > 10000 | 115 |  |  |
| CCSc1ccccc1NCC1=NCCN1 |  | 251 | 109 | 82 | 34 |
| CS(=O)(=O)c1ccccc1NCC1=NCCN1 |  |  | 103 |  |  |
| CS(=O)(=O)c1cc(Cl)ccc1NCC1=NCCN1 |  |  | 41 |  |  |
| CSc1c(F)cccc1NCC1=NCCN1 | 15.8 | 100 | 91 | 48 | 59 |
| C[S+]([O-])c1ccccc1NCC1=NCCN1 (configuration not stated) | > 10000 | > 10000 | 91 |  |  |
| CSc1ccccc1NCC1=NCCN1 | 5.62 |  |  |  | 55 |
| COc1ccc(SC)c(NCC2=NCCN2)c1 |  |  | 101 | 92 | 91 |
| CS(=O)(=O)c1ccc(C(F)(F)F)cc1NCC1=NCCN1 |  |  | 95 |  |  |
| CC(C)Sc1ccccc1NCC1=NCCN1 | 28.2 | 417 | 115 | 29 |  |
| CS(=O)(=O)c1ccc(Cl)cc1NCC1=NCCN1 |  |  | 91 | 103 |  |
| CS(=O)(=O)c1cccc(F)c1NCC1=NCCN1 |  |  | 106 |  |  |
| CSc1ccc(C(F)(F)F)cc1NCC1=NCCN1 |  |  | 111 | 114 | 58 |
| CS(=O)(=O)c1c(F)cccc1NCC1=NCCN1 | 501 | > 10000 |  |  |  |
| CS(=O)(=O)c1cc(F)ccc1NCC1=NCCN1 | > 10000 | > 10000 | 61 |  |  |
